Screening results deposited in PubChem BioAssay by The Scripps Research Institute Molecular Screening Center.
HTRA1 inh: inhibitors of human serine peptidase HTRA1; AID 504803; inhibition, % at 5.96 µM; Q92743; 340,000 tested, 0.5% active; recombinant HTRA1, FP-rhodamine activity-based probe, fluorescence polarization; in the data active = inhibition above about 36%
Target sequence (Q92743 whole entry, looked up): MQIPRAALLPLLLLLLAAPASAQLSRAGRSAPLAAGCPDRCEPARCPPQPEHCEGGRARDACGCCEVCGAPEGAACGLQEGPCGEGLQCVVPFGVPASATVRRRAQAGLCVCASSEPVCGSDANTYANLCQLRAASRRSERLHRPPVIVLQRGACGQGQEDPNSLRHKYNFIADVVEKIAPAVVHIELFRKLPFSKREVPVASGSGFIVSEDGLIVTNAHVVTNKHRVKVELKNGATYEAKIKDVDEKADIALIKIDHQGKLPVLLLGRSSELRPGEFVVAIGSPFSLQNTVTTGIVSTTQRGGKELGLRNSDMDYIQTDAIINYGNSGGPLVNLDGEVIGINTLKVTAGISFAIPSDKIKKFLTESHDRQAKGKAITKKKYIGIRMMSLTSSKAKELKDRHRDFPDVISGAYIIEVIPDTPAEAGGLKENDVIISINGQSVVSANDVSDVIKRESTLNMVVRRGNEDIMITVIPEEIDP
SIAE inh: blocks human sialic acid acetylesterase; Q9HAT2; SIAE FP-Rh probe binding, fluorescence polarization; inhibition, % at 9.66 µM; 370,000 tested, 0.69% active;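 active = inhibition above a cutoff: mean of compounds within the control limits plus 3 SD of those, cut at about 17% in these data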
DDE Tn7 FP inh: disrupts Tn7 cyclic peptide binding to fibrin D-Dimer-E complex; P02675; FP displacement of FITC-Tn7 peptide from fibrin DD(E); 0% = median of compound wells per plate; inhibition, % at 8.3 µM; 370,000 tested, 0.13% active; AID 720508;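 active = inhibition above the mean of compounds falling within the control limits plus 3 SD of them, cut at about 14% in these data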
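System: human fibrin DD(E); quantity: Fibrin-DD(E) at 2 µM final; also added: fluorescent Tn7 probe at 0.1 µM; compound dosing: single nominal test concentration of 8.3 µM per compound; schedule: 10 min preincubation, 3 h with tracer, room temperature; detection: fluorescence polarization of the labelled Tn7 tracer; repeats: one replicate per compound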
Tn6 DDE FP: DD(E)-Tn6 binding inhibition, primary FP screen | P02675 | Fibrin DD(E) TRITC-Tn6 fluorescence polarization displacement | inhibition, % at 8.3 µM | 370,000 tested, 0.21% active | AID 720509;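 active = inhibition above a per-campaign cutoff: mean of compounds within control limits plus 3 SD, cut at about 15% in these data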
TCR CD3 inh: blocks the human TCR-CD3 interaction | 360,000 tested, 0.37% active | TAMRA-labeled TCR probe fluorescence, biochemical | inhibition, % at 9.4 µM; in the data active = inhibition above about 19%;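 also: recombinant mutant TCR 2C K166C tagged with TAMRA read by polarization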
ABHD4 inh: ABHD4 (mouse) inhibition, primary FP screen. Q8VD66. purified mABHD4, FP-Rh probe fluorescence polarization. inhibition, % at 8.92 µM. 370,000 tested, 0.54% active;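 active = inhibition exceeding the mean over every tested compound plus 3 SD, cut at about 30% in these data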
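Material: mouse ABHD4 enzyme, wild type; Benchmarks: S159A mutant high control, sample median low control; Buffer or medium: HEPES pH 7.0, NaCl, Pluronic buffer; Signal: fluorescence polarization; Read-out: percent inhibition of probe binding, normalized to plate controls; Timing: pre-incubation 45 min, probe exposure 60 min, at 25 °C; Dosing: 8.92 µM, single dose.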
SIAE inh conf: human SIAE inhibition, confirmation; shares compounds with SIAE inh; SIAE FP-Rh activity-based probe, fluorescence polarization; inhibition, % at 9.66 µM; 2,300 tested, 13% active;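 active = mean inhibition of the replicates above the hit cutoff set in the primary screen, cut at about 17% in these data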;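 also: inhibitors lower polarization as more probe stays unbound to SIAE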
A number is an active result. A selection: hits, their analogues and other compounds. The true share with any hit is near 1.8%.

Screening CCOC(=O)NC[C@@]1(C(=O)OC)CC(=O)N(C)[C@@H]1c1ccccc1 returned SIAE inh inactive, DDE Tn7 FP inh inactive, Tn6 DDE FP inactive and ABHD4 inh inactive.
`CC(=O)NC12CC3CC(C1)CC(C(=O)N1CCN(S(=O)(=O)c4ccccc4C#N)CC1)(C3)C2` gave HTRA1 inh inactive, SIAE inh 28, DDE Tn7 FP inh inactive, Tn6 DDE FP inactive, TCR CD3 inh inactive, ABHD4 inh inactive and SIAE inh conf inactive.
Screening COc1cc(/C=C/C(=O)c2ccc(NS(=O)(=O)c3ccc(C)cc3)cc2)cc(OC)c1O returned HTRA1 inh inactive, SIAE inh 78, DDE Tn7 FP inh inactive, Tn6 DDE FP inactive, TCR CD3 inh inactive, ABHD4 inh inactive and SIAE inh conf inactive.
CCCC[C@H]1C2CC(OC(=O)NCc3ccc(Cl)cc3)C(C2)[C@H]2CCCCN21 (stereo partly drawn) was read as SIAE inh inactive, DDE Tn7 FP inh inactive, Tn6 DDE FP inactive and ABHD4 inh inactive.
`Cc1cc2c(=Cc3ccc(N(C)C)cc3)c3ccccc3n2[n+]1C` gave HTRA1 inh inactive, SIAE inh inactive, DDE Tn7 FP inh inactive, Tn6 DDE FP inactive, TCR CD3 inh inactive and ABHD4 inh inactive.
Screening CCN(CC)S(=O)(=O)c1cccc(C(=O)OC2CC(C)OC2=O)c1 (stereo not drawn) returned HTRA1 inh inactive, SIAE inh 17.1, DDE Tn7 FP inh inactive, Tn6 DDE FP inactive, TCR CD3 inh inactive, ABHD4 inh inactive and SIAE inh conf inactive.
For COc1cc(/C=N/Nc2nc3ccccc3s2)ccc1OC(=O)c1ccccc1F the results were HTRA1 inh inactive, SIAE inh 21.5, DDE Tn7 FP inh inactive, Tn6 DDE FP inactive, TCR CD3 inh inactive, ABHD4 inh inactive and SIAE inh conf inactive.
Nc1ccc2nc(-c3cccc(-c4nc5ccc(N)cc5[nH]4)c3)[nH]c2c1 was read as HTRA1 inh inactive, SIAE inh 26, DDE Tn7 FP inh inactive, Tn6 DDE FP inactive, TCR CD3 inh inactive, ABHD4 inh inactive and SIAE inh conf 37.
Cc1ccc(C(=O)C[n+]2cccc3ccccc32)cc1 was read as HTRA1 inh inactive, SIAE inh inactive, DDE Tn7 FP inh inactive, Tn6 DDE FP inactive, TCR CD3 inh inactive and ABHD4 inh inactive.
Screening Cc1ccc(C(=O)N2CC=C(c3ccccc3)CC2)s1 returned HTRA1 inh inactive, SIAE inh 19, DDE Tn7 FP inh inactive, Tn6 DDE FP inactive, TCR CD3 inh inactive, ABHD4 inh inactive and SIAE inh conf inactive.
`COc1cc(-c2nc3ccccn3c2/N=C/c2cc(OC)c(OC)c(OC)c2)ccc1O` gave HTRA1 inh inactive, SIAE inh 28.2, DDE Tn7 FP inh inactive, Tn6 DDE FP inactive, TCR CD3 inh inactive, ABHD4 inh inactive and SIAE inh conf inactive.
For CCCCCCCCN1C(=O)[C@@H](CC(=O)NCc2ccc(OC)c(OC)c2)C[C@@]2(C(=O)OC)C1=C[C@H](C(C)C)O[C@@H]2C1CC1 the results were SIAE inh inactive, DDE Tn7 FP inh inactive, Tn6 DDE FP inactive and ABHD4 inh inactive.
`Cc1cc(/C([O-])=C(/C(=S)Nc2ccc(F)cc2)[n+]2ccccc2)c(C)n1Cc1ccccc1Cl` gave HTRA1 inh inactive, SIAE inh 22, DDE Tn7 FP inh inactive, Tn6 DDE FP inactive, TCR CD3 inh inactive, ABHD4 inh inactive and SIAE inh conf inactive.
For c1coc(C2=Nc3cccc4cccc(c34)N2)c1 the results were HTRA1 inh inactive, SIAE inh 23, DDE Tn7 FP inh inactive, Tn6 DDE FP inactive, TCR CD3 inh inactive, ABHD4 inh inactive and SIAE inh conf inactive.
`COc1cc(C=Nn2c(-c3ccccc3F)n[nH]c2=S)ccc1OCc1ccccc1` gave SIAE inh inactive, DDE Tn7 FP inh inactive, Tn6 DDE FP inactive and ABHD4 inh inactive.
Cc1ccc(NC(=O)c2ccc(S(=O)(=O)N(C)c3ccccc3)cc2)cc1S(=O)(=O)N1CCOCC1 was read as HTRA1 inh inactive, SIAE inh 18, DDE Tn7 FP inh inactive, Tn6 DDE FP inactive, TCR CD3 inh inactive, ABHD4 inh inactive and SIAE inh conf inactive.
Cc1ccc(/C=N\NC(=O)/C(=C\Nc2nccc(C)n2)NC(=O)c2ccccc2)cc1 was read as HTRA1 inh inactive, SIAE inh 17.7, DDE Tn7 FP inh inactive, Tn6 DDE FP inactive, TCR CD3 inh inactive, ABHD4 inh inactive and SIAE inh conf inactive.
`O=C(Cc1c[nH]c2ccccc12)Nc1ccc(Nc2cccnc2)c(-c2ccc(Oc3ccccc3)cc2)c1` gave SIAE inh 18, DDE Tn7 FP inh inactive, Tn6 DDE FP inactive, TCR CD3 inh inactive, ABHD4 inh inactive and SIAE inh conf inactive.
O=C(NC1CCCCN(Cc2cccc(Cl)c2)C1=O)c1ccc(-c2ccccc2)cc1 (stereo not drawn) was read as SIAE inh inactive, DDE Tn7 FP inh inactive, Tn6 DDE FP inactive and ABHD4 inh inactive.
`COC(=O)CC#C[C@H](C)[C@@H](NS(C)(=O)=O)C1CCCCC1` gave SIAE inh inactive, DDE Tn7 FP inh inactive, Tn6 DDE FP inactive, TCR CD3 inh inactive and ABHD4 inh inactive.
For CCOc1ccc(NC(=O)c2cc3ccccc3cc2OC)cc1 the results were HTRA1 inh inactive, SIAE inh inactive, DDE Tn7 FP inh inactive, Tn6 DDE FP inactive, TCR CD3 inh inactive and ABHD4 inh inactive.
For COc1cc(-n2c(C)nc3cc(C(=O)N4CCCN(C(C)=O)CC4)ccc32)cc(OC)c1OC the results were SIAE inh inactive, DDE Tn7 FP inh inactive, Tn6 DDE FP inactive and ABHD4 inh inactive.
For Nc1ccc2nc(-c3cc(Cl)c(N)c(Cl)c3)[nH]c2c1 the results were HTRA1 inh inactive, SIAE inh 24, DDE Tn7 FP inh inactive, Tn6 DDE FP inactive, TCR CD3 inh inactive, ABHD4 inh inactive and SIAE inh conf inactive.
`COc1ccc2nc(SCC(=O)N(C)CC(=O)Nc3ccc(F)cc3)[nH]c2c1` gave HTRA1 inh inactive, SIAE inh 18, DDE Tn7 FP inh inactive, Tn6 DDE FP inactive, TCR CD3 inh inactive, ABHD4 inh inactive and SIAE inh conf inactive.
`Fc1ccc2nc(Nc3nc4cc5c(cc4s3)OCCO5)sc2c1` gave HTRA1 inh inactive, SIAE inh 32.0, DDE Tn7 FP inh inactive, Tn6 DDE FP inactive, TCR CD3 inh inactive, ABHD4 inh inactive and SIAE inh conf inactive.
Screening c1cc2c3c(cccc3c1)NC(c1ccc3c(c1)OCO3)N2 returned HTRA1 inh inactive, SIAE inh 28, DDE Tn7 FP inh inactive, Tn6 DDE FP inactive, TCR CD3 inh inactive, ABHD4 inh inactive and SIAE inh conf inactive.
Cc1ccc(C)c(-c2nc3ccc(N)cc3[nH]2)c1 was read as HTRA1 inh inactive, SIAE inh inactive, DDE Tn7 FP inh inactive, Tn6 DDE FP inactive, TCR CD3 inh inactive and ABHD4 inh inactive.
